In ChEMBL document CHEMBL1157821, “In vitro photodynamic therapy and quantitative structure-activity relationship studies with stable synthetic near-infrared-absorbing bacteriochlorin photosensitizers” (J Med Chem, 2010):

Assays:
[1] = test system: HeLa; test: Photocytotoxicity against human HeLa cells after 24 hrs by MTT assay in presence of 10 J/cm2 laser; format: functional; conditions: light or radiation study, read-out: LD50 (the source's name)
Outline: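 HeLa cells (5000/well) grown 24 h, then incubated 24 h with bacteriochlorin at 0.001–10 μM in complete RPMI with 10% serum (DMSO ≤0.2%). Medium replaced, then 10 J/cm2 of 732 nm laser light given (780 nm LED, 50 mW/cm2, for one compound). MTT (4 h, 562 nm) 24 h later. Survival is relative to untreated controls. LD50 in nM. Experiments done in triplicate.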

[2] = Octanol-water partition coefficient, log P by stir-flask method; format: physicochemical
Outline: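 About 2 mL octanol and 2 mL water were pre-stirred 3 h at room temperature. Under 0.5 mg bacteriochlorin was added and stirred 24 h at 100–200 rpm, then the phases settled for 30 min. An aliquot of each phase was diluted in DMSO and the Qy(0,0) absorbance ratio (octanol/water) was taken. A phase with no detectable compound was set at A=0.001 as a bound.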

[3] = test system: HeLa; test: Cellular uptake in human HeLa cells measured per mg of protein at 20.5 uM after 24 hrs by fluorescence measurements; format: ADME, cell-based
Outline: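 HeLa in RPMI with 10% heat-inactivated FBS, 5000 cells/well, grown 24 h, then given bacteriochlorin in complete medium (DMSO ≤0.2%) for 24 h. Cells were rinsed with warm PBS and lysed in SOLVABLE, 37 °C, 2 h. Fluorescence was read at ex 402/em 730 nm against per-compound calibration curves and normalized to BCA protein, giving nmol per mg protein. Three repeats.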

[4] = test system: HeLa; test: Cellular uptake in human HeLa cells assessed as localization to endoplasmic reticulum at 1 uM after 24 hrs by confocal fluorescence microscopy; format: ADME, cell-based
Outline: (§1)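 HeLa plated in 35 mm dishes, attached overnight, then given 1 μM bacteriochlorin in complete medium for 24 h. After a PBS wash, cells got 5 μg/mL LysoTracker green DND-26, MitoTracker green FM or ER-Tracker green for 30 min at 37 °C, then were washed again. Confocal imaging used 488 nm excitation, 515 ± 10 nm (tracker) or >580 nm (bacteriochlorin) emission, and a 63× water objective.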

[5] = test system: HeLa; test: Cellular uptake in human HeLa cells assessed as localization to lysosomes at 1 uM after 24 hrs by confocal fluorescence microscopy; format: ADME, cell-based; outline: as §1
[6] = test system: HeLa; test: Cellular uptake in human HeLa cells assessed as localization to mitochondria at 1 uM after 24 hrs by confocal fluorescence microscopy; format: ADME, cell-based; outline: as §1

Structure (SMILES)	CC50 [1] [nM]	logP ([2]; read-out: logP)	Drug uptake [3] [nmol/mg]	Drug uptake [4]	Drug uptake [5]	logP [2]	Drug uptake [6]
CC1(C)Cc2cc3[nH]c(cc4nc(cc5[nH]c(cc1n2)cc5CN(CCO)CCO)CC4(C)C)cc3CN(CCO)CCO	100	2.3	8.2	Active	Active		
CC1(C)Cc2cc3[nH]c(cc4nc(cc5[nH]c(cc1n2)cc5C(=O)NCCN)CC4(C)C)cc3C(=O)NCCN	3000	-0.5	7.7		Active		
CC1(C)Cc2cc3[nH]c(cc4nc(cc5[nH]c(cc1n2)cc5C(=O)N1CC[N+](C)(C)CC1)CC4(C)C)cc3C(=O)N1CC[N+](C)(C)CC1.[Cl-].[Cl-]	800		1.8			-1	
COCCN(CCOC)C(=O)c1cc2cc3nc(cc4[nH]c(cc5nc(cc1[nH]2)CC5(C)C)cc4C(=O)N(CCOC)CCOC)CC3(C)C	60	≥ 1.9	15				
COCCC(CCOC)c1cc2cc3nc(cc4[nH]c(cc5nc(cc1[nH]2)CC5(C)C)cc4C(CCOC)CCOC)CC3(C)C		≥ 2.5	11.7				
CC1(C)Cc2cc3[nH]c(cc4nc(cc5[nH]c(cc1n2)cc5C(=O)N(CCN)CCN)CC4(C)C)cc3C(=O)N(CCN)CCN	800	-1.4	1.8				
CC1(C)Cc2cc3[nH]c(cc4nc(cc5[nH]c(cc1n2)cc5-c1cc(OCCO)cc(OCCO)c1)CC4(C)C)cc3-c1cc(OCCO)cc(OCCO)c1	15	≥ 2.2	10.4				
CC1(C)Cc2cc3[nH]c(cc4nc(cc5[nH]c(cc1n2)cc5-c1cc(O)cc(O)c1)CC4(C)C)cc3-c1cc(O)cc(O)c1	80	≥ 2.5	13.5	Active			Active
COCCOCCOCCOCCNCc1cc(CNCCOCCOCCOCCOC)cc(-c2c3nc(cc4[nH]c(cc4-c4ccc(C)cc4)c(OC)c4nc(cc5[nH]c2cc5-c2ccc(C)cc2)C(C)(C)C4)C(C)(C)C3)c1	500	≥ 2.2	3.9				
CC1(C)Cc2cc3[nH]c(cc4nc(cc5[nH]c(cc1n2)cc5C(=O)O)CC4(C)C)cc3C(=O)O	4000	1.4	0.72				
CC1(C)Cc2cc3[nH]c(cc4nc(cc5[nH]c(cc1n2)cc5C(=O)/C=C/c1cc(O)cc(O)c1)CC4(C)C)cc3C(=O)/C=C/c1cc(O)cc(O)c1	200	≥ 1.8	1.8				
CC1(C)Cc2cc3[nH]c(cc4nc(cc5[nH]c(cc1n2)cc5C#CC[N+](C)(C)C)CC4(C)C)cc3C#CC[N+](C)(C)C.[Cl-].[Cl-]	2000	0.9	8.2				
